A selection: hits, their analogues and other compounds. The true share with any hit is near 2.5%.
SENP1 FRET inh: SENP1 (human) catalytic domain inhibition. 360,000 compounds, 0.21% hits. AID 624204. Q9P0U3. recombinant SENP1 catalytic domain, CyPet-SUMO1-YPet FRET cleavage. inhibition, % at 10 µM;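 active = inhibition at least 30% at 10 µM, raw YFP signal under a set limit, fluorescence ratio 0.5 to 1.5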
Target sequence (Q9P0U3 419-644 limits assumed): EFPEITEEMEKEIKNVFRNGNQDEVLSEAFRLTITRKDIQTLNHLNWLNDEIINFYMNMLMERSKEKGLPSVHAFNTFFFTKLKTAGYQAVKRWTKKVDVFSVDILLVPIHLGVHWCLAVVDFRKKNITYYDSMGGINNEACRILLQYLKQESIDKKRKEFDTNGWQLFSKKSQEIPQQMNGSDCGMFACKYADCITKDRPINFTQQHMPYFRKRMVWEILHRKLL
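material = recombinant human SENP1 catalytic domain, His6-tagged | quantity = 20 pM enzyme | reagent = 25 nM SUMO1 FRET substrate | compound dosing = 10 µM single point, 0.5% DMSO | timing = 50 min enzyme reaction, room temperature, light-protected | detection = FRET, CFP and YFP emission | control set = no-enzyme low, enzyme-DMSO high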
SENP8 block-1: SENP8 (human) protease inhibition; Q96LD8; recombinant SENP8, Nedd8 substrate fluorescence; inhibition, % at 20 µM; 360,000 compounds, 0.64% hits; AID 602440; in the data active = inhibition mostly above about 40%, no sharp cut-off; inactive = mostly below about 27%
Target sequence (Q96LD8 whole entry, looked up): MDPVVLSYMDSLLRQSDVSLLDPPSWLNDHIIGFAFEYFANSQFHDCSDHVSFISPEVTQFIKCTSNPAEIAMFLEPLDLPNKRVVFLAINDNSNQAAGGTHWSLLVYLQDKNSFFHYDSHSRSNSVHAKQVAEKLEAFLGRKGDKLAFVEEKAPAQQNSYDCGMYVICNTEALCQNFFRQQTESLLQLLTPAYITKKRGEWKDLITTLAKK
SENP8 block-2: SENP8 protease inhibition; Q96LD8; purified SENP8, Z-RLRGG-aminoluciferin cleavage, luminescence; inhibition, % at 10 µM; 330,000 compounds, 1.2% hits; AID 2540; in the data active = inhibition above about 50%
SENP7 block: inhibitors of human SENP7 protease | recombinant SENP7, Z-RLRGG-aminoluciferin luminescence, 40 min | AID 434973 | 330,000 compounds, 1.5% hits | Q9BQF6 | inhibition, % at 5 µM;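 active = inhibition above about 50% at the single test dose, limit read from the data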
SENP6 inh: blocks the human protease SENP6 | Recombinant SENP6 catalytic domain, aminoluciferin luminescence | inhibition, % at 10 µM | 330,000 compounds, 1.8% hits | AID 2599;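 active = inhibition above about 50% at the single tested dose, limit read from the data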
SENP1 conf: SENP1 (human) inhibition, single concentration confirmation; 520 compounds, 34% hits; AID 651678; recombinant SENP1, CyPet-SUMO1-YPet FRET cleavage; inhibition, % at 10 µM; shares compounds with SENP1 FRET inh; in the data active = inhibition mostly above about 35%, no sharp cut-off; inactive = mostly below about 32%
SENP1 kin conf: SENP1 (human) inhibition, kinetic confirmation | shares compounds with SENP1 FRET inh | 520 compounds, 26% hits | AID 651690 | inhibition, % at 10 µM | recombinant SENP1, CyPet-SUMO1-YPet FRET kinetic cleavage; in the data active = inhibition mostly above about 32%, no sharp cut-off; inactive = mostly below about 29%
Each line names hits and unclear results; the compound was inactive in the other large screens (follow-up assays come after a bar, where shown).

Cc1ccccc1N(C(=O)CNC(=O)c1ccco1)C(C(=O)NC1CCCC1)c1ccncc1 (centres undefined)	none
CCC(ONc1ccccc1C(F)(F)F)(C(=O)NN(C)C)c1ccccc1 (centres undefined)	none
COc1ccc(/C=C/C(=O)Nc2ccc(OC)cc2[N+](=O)[O-])cc1	SENP1 FRET inh 64.1 | SENP1 conf inactive | SENP1 kin conf inactive
COc1ccc(C2C(C(C)=O)=C(C)N=c3s/c(=C\c4ccco4)c(=O)n32)c(OC)c1 (centres undefined)	SENP1 FRET inh 37 | SENP1 conf 41 | SENP1 kin conf 32
CC1(C)SC(=S)N(/N=C/c2ccc(O)cc2)C1N(O)C(=O)Nc1ccc([N+](=O)[O-])cc1 (centres undefined)	none
COc1ccccc1NC(=O)COC(=O)C1=NN(c2ccccc2)C(=O)CC1	none
O=C(c1ccc([N+](=O)[O-])s1)N1CCc2ccccc21	SENP1 FRET inh 55 | SENP1 conf inactive | SENP1 kin conf inactive
CCC(=Nc1ccc(N)cc1)C1=C(O)C(C(=O)OC)C(C)(C)CC1=O (centres undefined)	SENP1 FRET inh 54, SENP8 block-1 70 | SENP1 conf inactive | SENP1 kin conf inactive
Cc1ccc(-c2ccc(SCC(=O)N3CCN(c4ccccc4)CC3)nn2)cc1	SENP1 FRET inh 32 | SENP1 conf inactive | SENP1 kin conf inactive
Fc1ccc(-c2cnn3c(-c4cccs4)ccnc23)cc1	SENP1 FRET inh 56 (no result: SENP8 block-2, SENP7 block, SENP6 inh) | SENP1 conf inactive | SENP1 kin conf inactive
COc1ccc(N=Nc2nc3cc(Br)c(Br)cc3n2C)c(OC)c1	SENP1 FRET inh 61.0 (no result: SENP8 block-2, SENP7 block, SENP6 inh) | SENP1 conf inactive | SENP1 kin conf 43.6
COc1cc([N+](=O)[O-])ccc1NC(=O)CCS(=O)(=O)c1ccc2c(c1)n(C)c(=O)c(=O)n2C	none
CN(C)C(=O)CSc1ccc(S(=O)(=O)N2CCCC2)cn1	SENP1 FRET inh 39 | SENP1 conf 44 | SENP1 kin conf 42
O=C(O)CNS(=O)(=O)c1ccc(C2CCCCC2)cc1	none
Cc1ccc2n(n1)c(=O)c(Cc1ccccc1)c([O-])[n+]2-c1ccccc1	SENP1 FRET inh 35 | SENP1 conf 53 | SENP1 kin conf 35
COc1ccccc1CN1CCNC(=O)C1CC(=O)NCc1cn(C)nc1C (centres undefined)	none
COc1ccc(OC)c(/C=C2\SC(=S)N(N3CCOCC3)C2=O)c1	SENP1 FRET inh 38.5 | SENP1 conf inactive | SENP1 kin conf inactive
Cc1cc2c(C)nc(N/N=C/c3ccc([N+](=O)[O-])cc3)nc2o1	SENP1 FRET inh 35.9 (no result: SENP8 block-2, SENP7 block, SENP6 inh) | SENP1 conf inactive | SENP1 kin conf inactive
CCOc1[nH]n(-c2ccccc2)c(=O)c1C=Nc1ccc(C)cc1	none
CSCCC(NC(=O)c1ccco1)C(=O)Nc1ccc(C)c(S(=O)(=O)N2CCOCC2)c1 (centres undefined)	none
CCOC(=O)c1ccc(NC(=O)N2CCN(c3cccc(OC)c3)CC2)cc1	none
CC1(C(=O)NCCCN2CCOCC2)Oc2cccnc2NC1=O (centres undefined)	none
CC(=O)Nc1cc(-c2ccc(N3CCN(C)CC3)cc2)cn2c(-c3cccc(C(C)=O)c3)cnc12	SENP1 FRET inh 37 (no result: SENP8 block-2, SENP7 block, SENP6 inh) | SENP1 conf inactive | SENP1 kin conf inactive
Cc1nc(-c2cccc(NC(=O)c3cc4cc(Br)ccc4oc3=O)c2)cs1	SENP1 FRET inh 38 | SENP1 conf inactive | SENP1 kin conf inactive
O=C1NC(=S)N/C1=C/c1cccc([N+](=O)[O-])c1O	SENP1 FRET inh 40 | SENP1 conf inactive | SENP1 kin conf inactive
CCc1ccccc1NC(=O)Nc1cccc(F)c1	none
Clc1ccccc1N=Nc1ccccn1	SENP1 FRET inh 58.2, SENP8 block-1 57.0 (no result: SENP8 block-2, SENP7 block, SENP6 inh) | SENP1 conf inactive | SENP1 kin conf inactive
COc1cc([C@H]2c3c(cc(OC)c(O)c3OC)C[C@@H](CO)[C@@H]2CO[C@@H]2O[C@H](CO)[C@@H](O)[C@H](O)[C@H]2O)cc(OC)c1O	SENP1 FRET inh 40 | SENP1 conf 33 | SENP1 kin conf inactive
CC(C)(C)C(=O)Nc1cccc(-c2nc3ccccc3c(=O)o2)c1	none
O=C1C=C(c2cccc(Cl)c2O)C[C@@H](c2ccc3c(c2)OCO3)C1	SENP1 FRET inh 49.9 | SENP1 conf 95.4 | SENP1 kin conf 76.8
Cc1ccc(C(=O)CCC(=O)OCC(=O)Nc2ccccc2SCC#N)cc1	SENP1 FRET inh 46 | SENP1 conf inactive | SENP1 kin conf inactive
O=C(NCCCC1CCCC1)C1CCC(=O)N(Cc2ccc(Cl)cc2)C1 (centres undefined)	none
Nc1c(C(=O)c2ccc(Cl)cc2)sc2nsc(SCCN3CCOCC3)c12	none
OC[C@@H](O)[C@H](O)C(/C=N/Nc1ccccc1)=N\Nc1ccccc1	none
COc1ccc(N2CSC3=C(C#N)C(c4cccc(OC)c4OC)CC(=O)N3C2)cc1 (centres undefined)	none
CC(C)CNC(=O)c1ccc(C2SCC(=O)N2Cc2ccccc2)cc1 (centres undefined)	SENP1 FRET inh 46.0 | SENP1 conf 35.1 | SENP1 kin conf inactive
Cc1ccc2nc3sc(C(=O)NCc4ccco4)c(N)c3cc2c1	SENP1 FRET inh 34.3 | SENP1 conf 110.2 | SENP1 kin conf 71.2
COC(=O)C1=C(C)N(Cc2ccco2)C(=O)/C1=C\c1ccc(N(C)C)cc1	SENP1 FRET inh 46 | SENP1 conf inactive | SENP1 kin conf inactive
Cc1cccc(NC(=O)c2ccc(NCCc3ccccc3)c([N+](=O)[O-])c2)c1	SENP1 FRET inh 86 | SENP1 conf inactive | SENP1 kin conf inactive
Cc1ccc(NC(=O)c2ccc(NCc3ccco3)c([N+](=O)[O-])c2)cc1Cl	SENP1 FRET inh 37 | SENP1 conf inactive | SENP1 kin conf inactive
Cc1cc2ccccc2n2c(SCC(=O)NCC3CCCO3)nnc12 (centres undefined)	none (no result: SENP1 FRET inh, SENP8 block-1)
COc1cc(/C=C2\SC(=S)N(N3CCOCC3)C2=O)ccc1O	SENP1 FRET inh 52.7 | SENP1 conf inactive | SENP1 kin conf inactive
O=c1[nH]ncc2c3ccccc3n(Cc3cccc(Cl)c3)c12	SENP1 FRET inh 86 | SENP1 conf 106 | SENP1 kin conf 62
CCOCc1c(C(=O)NCC(c2ccco2)N2CCCC2)oc2ccccc12 (centres undefined)	none
O=c1cc(-c2ccc(O)c(O)c2)oc2cc(O)c(C3OC(CO)C(O)C(O)C3O)c(O)c12 (centres undefined)	none
O=C1C=Cc2ccccc2/C1=C/c1[nH]c(=O)[nH]c1O	SENP1 FRET inh 60 | SENP1 conf 104 | SENP1 kin conf 76
CC1CCc2c(sc3ncnc(SCC(=O)N(C)C4CCS(=O)(=O)C4)c23)C1 (centres undefined)	SENP1 FRET inh 32 | SENP1 conf inactive | SENP1 kin conf inactive
O=C1CC[C@@H]2C[C@@]3(C[C@@H]4CCN1[C@H]24)Nc1cc([N+](=O)[O-])ccc1NC3=NCc1ccccc1	SENP1 FRET inh 55 (no result: SENP8 block-2, SENP7 block, SENP6 inh) | SENP1 conf 42 | SENP1 kin conf inactive
CN(C)C(/C=C/Nc1ccc(F)cc1)=C(C#N)C#N	none

Screening results from PubChem.
